B1: tRNA (parent)
chain: GUUCCGUUGGCGUAAUGGUAACGCGUCUCCCUCCUAAGGAGAAGACUGCGGGUUCGAGUCCCGUACGGAACG

This sample holds only a part of the variants without activity.

The variants in the series derive from B1. The series can be described thus: yeast fitness relative to wild type (ratio to wild type); higher = fitter; tRNA-Arg(CCU), competitive growth, 37 C, YPD. Summed up: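 Gene amplicons from the start population and from each of six end populations were read by 100-nucleotide paired-end sequencing. Those end populations came from pooled Saccharomyces cerevisiae strains carrying tRNA-Arg(CCU) gene variants at the native locus, competed in YPD at 37°C for 24 hours. Fitness relative to wild type was worked out from changes in genotype frequencies. Genotypes needed ≥ 100 starting reads, and estimates < 0.5 were set to 0.5.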
For A20G C46U A57C, the yeast fitness came to 0.514.
On to A20G C22A C34G C46U G63A, for which the yeast fitness was at most 0.5.
In the case of A20G C46G it was 0.942; in that of A20G C46A, 0.925; in that of A20G G23A U26G, at most 0.5.
With A20G C24U U32A C49U C55A, the yeast fitness is at most 0.5.
In the case of A20G U35C G50C it was at most 0.5; in that of A20U A21U C31G C55A G68U, at most 0.5.
In the case of A20G U53A it was 0.692; in that of A20G U53G, 0.571.
Regarding A20U A43U G48C C60G, the yeast fitness is at most 0.5.
The value for A20G C24G C60A was at most 0.5.
Turning to A20G G56A, the yeast fitness came out at 1.01.
Turning to A20G G56U, the yeast fitness was 0.804.
With A20G G25C G51C, the yeast fitness is 0.658.
On to A20U A21C C29U A57C, for which the yeast fitness was at most 0.5.
In the case of A20U A36G G38A A40U it was 0.501; in that of A20U A21C C22U U53C U64A, 0.77; in that of A20U A65U A70C, 0.568.
As to A20U A21C C27A G68A, the yeast fitness is at most 0.5.
The value for A20G C27U A57C was at most 0.5; that for A20U C27U U64C was 0.954.
Regarding A20G C33U G39A A69C, the yeast fitness is at most 0.5.
The value for A20G G41A C60G A65G was 0.585; that for A20G U28A A42G C55A C66A was at most 0.5; that for A20U A45U C62A A70C was 0.505.
The value for A20G C24U U26A C61G A65C was 0.567; that for A20G C24A C27A was 0.52; that for A20U A42U was 0.742.
In the case of A20U A42G it was 0.797; in that of A20G C22G C27G C30U C31G G51C G67A A69U, at most 0.5.
With A20G C34A A36G C66U, the yeast fitness is at most 0.5.
The value for A20U A21G C22A G48A C49G was at most 0.5.
Take A20G C27G A43U G68C: the yeast fitness worked out at 0.582.
As to A20G U35A A40C G52A C60A C61G, the yeast fitness was found to be 0.6.
Turning to A20G C31G C46G G50A G67C, the yeast fitness was at most 0.5.
In the case of A20G C29U C34U G50A C55G it was at most 0.5; in that of A20U C29G A65U, at most 0.5; in that of A20G C49U C66U, 0.684.
For A20G C22G A45C C46G A57U, the yeast fitness worked out at 0.553.
The value for A20U A40U C46G C62G C66U A70C was 0.573.
As to A20U C22G, the yeast fitness came out at 0.633.
In the case of A20G C61U it was 0.964; in that of A20G C61G, 0.617; in that of A20G C31G C46G G50A, at most 0.5.
As to A20G U28A A40G, the yeast fitness was at most 0.5.
The value for A20G C27U C33G A43G A57G C61U C62U was at most 0.5.
As for A20G U32C U47A, the yeast fitness is 0.626.
The value for A20G G52A was 0.664; that for A20G G58A A70C was 0.836; that for A20U C27U C30A C33G A42G G51C G68C was at most 0.5.
As to A20G C24G G44C, the yeast fitness came out at 0.784.
Regarding A20G U26C A42U, the yeast fitness came out at 0.715.
For the variant A20U A40U C46A, the yeast fitness worked out at 0.613.
The value for A20G C24U C33U was at most 0.5; that for A20U A36U G44A G51C G52A was at most 0.5.
The value for A20G G23C C31U C46G A70U was 0.57; that for A20U A36G C49U C55G was 0.501.
Take A20U A43C: the yeast fitness is 0.775.
In the case of A20U A43G it was 0.978; in that of A20U A43U, 0.905.
Consider A20G U26A C66A, for which the yeast fitness was at most 0.5.
The value for A20G G58A was 0.97; that for A20G G58U was 0.781; that for A20G C33A A57G was 0.52.
Take A20G G25C U47A G56C U59C: the yeast fitness is at most 0.5.
In the case of A20G G50C C60G it was 0.634.
In the case of A20G U28C A40U, the yeast fitness was determined as 1.04.
In the case of A20G U28C A40C it was 0.634; in that of A20U A36G C55G G56A, at most 0.5.
For the variant A20U C22U A42G, the yeast fitness was at most 0.5.
In the case of A20U A42C A69U it was 0.564; in that of A20G G23C G63C, 0.613; in that of A20G C27G A40U, at most 0.5.
In the case of A20G C29U G38A G48C C62G it was at most 0.5; in that of A20G G48A, 0.933.
For the variant A20G G23A C24G, the yeast fitness is at most 0.5.
The value for A20U C22G C60G C66G was at most 0.5; that for A20U C22A A45C U53A was 0.594; that for A20G U26A C61G A65C was 0.518.
In the case of A20G G44C it was 0.929; in that of A20G G50C U54G, at most 0.5.
For the variant A20U A45C C55U A57U, the yeast fitness is at most 0.5.
The value for A20G C27A U35C A36G A42U was at most 0.5; that for A20G C60G A69C was at most 0.5.
A20U A45G C46U: the yeast fitness came to 0.836.
The value for A20U A45C G51U A65G was at most 0.5; that for A20U A36G C49U A70U was at most 0.5; that for A20G C22G C27G C30U C31G G51C U54C A65G was at most 0.5.
In the case of A20G G25C U35C G58C it was at most 0.5; in that of A20G U59G A65U, 1.05.
As for A20U C27G C29U C62G, the yeast fitness was at most 0.5.
As for A20G C24G C60G C62U, the yeast fitness came to 0.562.
The value for A20U C27G was 0.642; that for A20U C24G A45G U53A was at most 0.5; that for A20U C29G A45G A69U was 0.525.
As for A20U C24U C29G C49G G63C, the yeast fitness was at most 0.5.
The value for A20G C22G U47C U53G was at most 0.5.
The value for A20G G23A C33G A69U was at most 0.5.
For A20G U59G A69C, the yeast fitness came out at 0.526.
The value for A20G A70G was 1.02.
For A20G A70C, the yeast fitness amounted to 0.994.
In the case of A20G A70U it was 1.06; in that of A20G C30U C55U, at most 0.5; in that of A20G G51C C61G, 0.546.
In the case of A20G G41A C61U it was 0.644; in that of A20G U64G, 0.817.
The value for A20G U64A was 0.902; that for A20G U64C was 0.929; that for A20G C22U C31G was 0.626.
Regarding A20U A69U, the yeast fitness amounted to 1.05.
The value for A20U A69C was 0.979; that for A20G G23A A45U G56A was 0.539; that for A20G C49G U59A was 0.556.
In the case of A20G C29G C34A it was at most 0.5.
The value for A20U C27U C30A C33G A42G G51C was 0.583.
In the case of A20U A42C A57C, the yeast fitness was at most 0.5.
With A20G A69G, the yeast fitness came to 1.04.
In the case of A20G A69U it was 1.07.
Consider A20U A40G G50A, for which the yeast fitness was at most 0.5.
Take A20G U26A: the yeast fitness is 0.884.
In the case of A20G C55A it was 0.585; in that of A20G C55G, 0.586.
For the variant A20U A37C, the yeast fitness worked out at 0.723.
As to A20G U35A U54G, the yeast fitness is at most 0.5.
The value for A20G G25C C34U G41A C49G was at most 0.5; that for A20U A40C was 0.712; that for A20U A40U was 0.654.
For A20U C29A C30U A36U, the yeast fitness is at most 0.5.
In the case of A20U C22G G23A A43U G48A, the yeast fitness is at most 0.5.
A20G C29U C55G A57C C61U: the yeast fitness is 0.746.
On to A20G U28A C31U U54A, for which the yeast fitness was found to be 0.613.
Turning to A20G C27G A43U G63A G68C, the yeast fitness is at most 0.5.
In the case of A20U A43G A57C U59A A65C it was at most 0.5; in that of A20G G50U, 0.831.
For the variant A20G G50C, the yeast fitness was determined as 0.636.
The value for A20U C24G was 0.601.
For A20U C24U A42U C46A G56A G67A, the yeast fitness was at most 0.5.
Take A20U A45G: the yeast fitness was 0.843.
In the case of A20U A45C it was 0.621.
In the case of A20G C29A G68A it was 0.613.
In the case of A20G C33A A37G C62A it was at most 0.5; in that of A20G C27U A45C A57C, at most 0.5; in that of A20G C49U C66U A70C, at most 0.5.
For A20G C31G C55G A70G, the yeast fitness was at most 0.5.
As for A20G C24A, the yeast fitness turned out to be 0.56.
In the case of A20G C24G it was 0.575; in that of A20G U28A A37G C55G, 0.578; in that of A20U A21C A45U, 0.675.
As for A20U A36G A37G C55G, the yeast fitness was 0.546.
For the variant A20U A40G U64A, the yeast fitness amounted to 0.508.
Turning to A20G U28G A57U A70U, the yeast fitness was at most 0.5.
For the variant A20G C22A G23C, the yeast fitness was at most 0.5.
Turning to A20U A65U A69U, the yeast fitness was found to be 0.722.
Take A20G C60U C66U: the yeast fitness is at most 0.5.
Regarding A20U A45C G50A, the yeast fitness was found to be 0.675.
In the case of A20U A42C G56A, the yeast fitness was at most 0.5.
In the case of A20G C34U G38A A43G it was at most 0.5.
The value for A20U C24U A42U C46A C55U C61G A69C was 0.59; that for A20U A36G C55G A65U was 0.52.
The value for A20G C49U A69U was 0.779.
A20G C29A: the yeast fitness turned out to be 0.705.
On to A20G C29U, for which the yeast fitness turned out to be 0.88.
On to A20U C29G A43U C66U, for which the yeast fitness is at most 0.5.
In the case of A20U C24U G48A C55U C60G it was at most 0.5; in that of A20U A45G C46U C66U A69U, at most 0.5.
For the variant A20U C27A A40G A69U, the yeast fitness was at most 0.5.
